What all share (type): functional
Conditions in all cases: read-out: IZ

For assay [1], the system named is Proteus vulgaris. Kind of assay: Antimicrobial activity against Proteus vulgaris at 50 ug/ml after 24 hrs by agar diffusion method. The gist of the method: (§1)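 Agar well diffusion: petri plates (9 cm) with about 9 ml nutrient agar, seeded with the test organism. Wells cut with a cork borer and loaded with test compound at 25, 50, 75 or 100 per ml; tetracycline as control. Incubated 37 °C for 24 h; average inhibition-zone diameter around wells measured (mm).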
On the technique in general: In agar diffusion tests the substance spreads into inoculated agar from a disc or well.

The test system of assay [2] is Proteus vulgaris. Kind of assay: Antimicrobial activity against Proteus vulgaris at 75 ug/ml after 24 hrs by agar diffusion method. In outline: as §1
Assay [3] deals with Proteus vulgaris. The assay can be described thus: Antimicrobial activity against Proteus vulgaris at 100 ug/ml after 24 hrs by agar diffusion method. The gist of the method:
as §1

Assay [4] has as its system Proteus mirabilis. Kind of assay: Antimicrobial activity against Proteus mirabilis at 25 ug/ml after 24 hrs by agar diffusion method. The gist of the method:
as §1

Assay [5] relates to Proteus mirabilis. The assay can be described thus: Antimicrobial activity against Proteus mirabilis at 50 ug/ml after 24 hrs by agar diffusion method. In outline:
as §1

For assay [6], the system named is Proteus mirabilis. The assay can be described thus: Antimicrobial activity against Proteus mirabilis at 75 ug/ml after 24 hrs by agar diffusion method. The gist of the method: as §1
Assay [7] concerns Proteus mirabilis. The assay can be described thus: Antimicrobial activity against Proteus mirabilis at 100 ug/ml after 24 hrs by agar diffusion method. In outline:
as §1

For assay [8], the system named is Staphylococcus aureus. The assay can be described thus: Antimicrobial activity against Staphylococcus aureus at 25 ug/ml after 24 hrs by agar diffusion method. In outline: as §1
The test system of assay [9] is Staphylococcus aureus. The assay can be described thus: Antimicrobial activity against Staphylococcus aureus at 50 ug/ml after 24 hrs by agar diffusion method. In outline:
as §1

For assay [10], the system named is Staphylococcus aureus. The assay can be described thus: Antimicrobial activity against Staphylococcus aureus at 75 ug/ml after 24 hrs by agar diffusion method. The gist of the method:
as §1

Assay [11] has as its system Staphylococcus aureus. Kind of assay: Antimicrobial activity against Staphylococcus aureus at 100 ug/ml after 24 hrs by agar diffusion method. The gist of the method:
as §1

Assay [12] relates to Salmonella enterica subsp. enterica serovar Typhi str. CT18. The assay can be described thus: Antimicrobial activity against Salmonella typhi at 25 ug/ml after 24 hrs by agar diffusion method. In outline:
(§2)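 Agar well diffusion: about 9 ml nutrient agar in 9 cm Petri plates, seeded with the test organism. Wells cut with a cork borer and loaded with test compound at 25–100 per ml; tetracycline as control. Plates incubated 24 h at 37 °C. Read-out is the average diameter of the inhibition zone around each well, in mm.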

Assay [13] has the same test system. Kind of assay: Antimicrobial activity against Salmonella typhi at 50 ug/ml after 24 hrs by agar diffusion method. The gist of the method: as §2
Assay [14] shares this test system. Kind of assay: Antimicrobial activity against Salmonella typhi at 75 ug/ml after 24 hrs by agar diffusion method. The gist of the method: as §2
The test system is the same in assay [15]. Kind of assay: Antimicrobial activity against Salmonella typhi at 100 ug/ml after 24 hrs by agar diffusion method. The gist of the method:
as §2

Assay [16] concerns Proteus vulgaris. Kind of assay: Antimicrobial activity against Proteus vulgaris at 25 ug/ml after 24 hrs by agar diffusion method. In outline:
as §1

In the case of `CN1C[C@@H](c2ccccc2)[C@@]2(CCc3c([nH]c4ccccc34)C2=O)[C@]12C(=O)c1cccc3cccc2c13`, the zone of inhibition at 50 µg/mL came out at 14 mm in assay [1], 13 mm in assay [5], 19 mm in [9] and 14 mm in [13]. The zone of inhibition at 75 µg/mL was determined as 18 mm in [2], 22 mm in [6], 21 mm in assay [10] and 20 mm in assay [14]. Further, the zone of inhibition at 100 µg/mL was determined as 21 mm in assay [3], 32 mm in assay [7], 26 mm in assay [11] and 28 mm in assay [15]. Further, the results for the zone of inhibition at 25 µg/mL in assay [4], in [8] and in [12] were 11 mm, 14 mm and 11 mm, respectively.

On to `CN1C[C@@H](c2ccc([N+](=O)[O-])cc2)[C@@]2(CCc3c([nH]c4ccccc34)C2=O)[C@]12C(=O)Nc1ccccc12`, for which the zone of inhibition at 25 µg/mL in assay [16] amounted to 9 mm; in assay [4], 12 mm; in [12], 9 mm. For the same molecule, the zone of inhibition at 50 µg/mL in [1] is 13 mm; in assay [5], 13 mm; in assay [9] it was 11 mm; in [13], 16 mm. The zone of inhibition at 75 µg/mL in assay [2] came to 18 mm; in assay [6], 16 mm; in assay [10], 14 mm; in assay [14] it was 18 mm. Moreover, the zone of inhibition at 100 µg/mL came out at 22 mm in [3], 20 mm in assay [7], 20 mm in assay [11] and 22 mm in assay [15].

Turning to `CN1C[C@@H](c2ccc(Br)cc2)[C@@]2(CCc3c([nH]c4ccccc34)C2=O)[C@]12C(=O)Nc1ccccc12`, the zone of inhibition at 25 µg/mL in [16], in assay [4] and in assay [8] was 11 mm throughout. Further, the zone of inhibition at 50 µg/mL was determined as 14 mm in assay [1], 14 mm in [5], 15 mm in [9] and 9 mm in assay [13]. Besides, the zone of inhibition at 75 µg/mL was 18 mm in assay [2], 16 mm in assay [6], 18 mm in assay [10] and 13 mm in assay [14]. Also, the zone of inhibition at 100 µg/mL amounted to 21 mm in assay [3], 18 mm in assay [7], 22 mm in assay [11] and 16 mm in assay [15].

`CN1C[C@@H](c2ccc(Cl)cc2)[C@@]2(CCc3c([nH]c4ccccc34)C2=O)[C@]12C(=O)c1cccc3cccc2c13`: the zone of inhibition at 25 µg/mL worked out at 19 mm in [16], 12 mm in [4], 14 mm in assay [8] and 13 mm in assay [12]. The zone of inhibition at 50 µg/mL amounted to 18 mm in assay [1], 16 mm in assay [5], 18 mm in assay [9] and 16 mm in [13]. The zone of inhibition at 75 µg/mL in [2] is 24 mm; in assay [6] it was 24 mm; in assay [10] it was 22 mm; in assay [14], 21 mm. For the same molecule, the zone of inhibition at 100 µg/mL in assay [3] is above 40 mm; in assay [7] it was 36 mm; in [11], 34 mm; in assay [15], 31 mm.

As to `Cc1ccc([C@@H]2CN(C)C3(C(=O)c4ccccc4C3=O)[C@]23CCc2c([nH]c4ccccc24)C3=O)cc1`, the zone of inhibition at 75 µg/mL in assay [2] came out at 9 mm; in assay [6], 14 mm; in [10], 18 mm; in assay [14] it was 14 mm. The zone of inhibition at 100 µg/mL in [3] worked out at 12 mm; in assay [7], 18 mm; in [11], 21 mm; in assay [15] it was 16 mm. In addition, the zone of inhibition at 25 µg/mL in assay [4] and in assay [8] was 9 mm throughout. Moreover, the figures for the zone of inhibition at 50 µg/mL in assay [5], in assay [9] and in assay [13] were 11 mm, 14 mm and 9 mm, respectively.

As for `CN1C[C@@H](c2ccc(Br)cc2)[C@@]2(CCc3c([nH]c4ccccc34)C2=O)C12C(=O)c1ccccc1C2=O`, the zone of inhibition at 25 µg/mL in [16] and in [4] was 9 mm each time. The zone of inhibition at 50 µg/mL in assay [1] was found to be 13 mm; in assay [5], 11 mm; in assay [9], 12 mm; in assay [13], 9 mm. Further, the zone of inhibition at 75 µg/mL was determined as 16 mm in assay [2], 14 mm in assay [6], 19 mm in assay [10] and 18 mm in assay [14]. The zone of inhibition at 100 µg/mL in [3] is 18 mm; in assay [7] it was 16 mm; in assay [11] it was 21 mm; in [15] it was 19 mm.

Turning to `CN1C[C@@H](c2ccc([N+](=O)[O-])cc2)[C@@]2(CCc3c([nH]c4ccccc34)C2=O)C12C(=O)c1ccccc1C2=O`, the zone of inhibition at 25 µg/mL worked out at 12 mm in assay [16], 9 mm in assay [4], 11 mm in [8] and 9 mm in [12]. In addition, the zone of inhibition at 50 µg/mL in assay [1] was 17 mm; in assay [5], 13 mm; in [9], 14 mm; in assay [13] it was 11 mm. The zone of inhibition at 75 µg/mL in [2] turned out to be 18 mm; in assay [6] it was 18 mm; in assay [10], 18 mm; in assay [14] it was 13 mm. For the same molecule, the zone of inhibition at 100 µg/mL in assay [3] was 18 mm; in assay [7], 21 mm; in assay [11], 18 mm; in assay [15] it was 18 mm.

In the case of `COc1ccc([C@@H]2CN(C)C3(C(=O)c4ccccc4C3=O)[C@]23CCc2c([nH]c4ccccc24)C3=O)cc1`, the values for the zone of inhibition at 25 µg/mL in assay [16], in assay [4] and in assay [8] were 13 mm, 13 mm and 9 mm, respectively. The zone of inhibition at 50 µg/mL in [1] was found to be 15 mm; in assay [5], 15 mm; in assay [9] it was 13 mm; in assay [13], 11 mm. For the same molecule, the zone of inhibition at 75 µg/mL in [2] was 16 mm; in assay [6], 17 mm; in assay [10], 15 mm; in assay [14], 16 mm. Further, the zone of inhibition at 100 µg/mL in assay [3] turned out to be 21 mm; in assay [7] it was 20 mm; in [11] it was 20 mm; in assay [15], 21 mm.

As for `CN1C[C@@H](c2ccccc2)[C@@]2(CCc3c([nH]c4ccccc34)C2=O)C12C(=O)c1ccccc1C2=O`, the values for the zone of inhibition at 25 µg/mL in assay [16] and in assay [12] were 11 mm and 9 mm, respectively. The zone of inhibition at 50 µg/mL in [1] amounted to 15 mm; in assay [5], 9 mm; in assay [9] it was 14 mm; in [13] it was 13 mm. Moreover, the zone of inhibition at 75 µg/mL in assay [2] came out at 18 mm; in assay [6] it was 13 mm; in assay [10], 16 mm; in assay [14], 14 mm. For the same molecule, the zone of inhibition at 100 µg/mL stood at 21 mm in assay [3], 15 mm in [7], 20 mm in assay [11] and 18 mm in assay [15].

On to `CN1C[C@@H](c2ccc(Cl)cc2)[C@@]2(CCc3c([nH]c4ccccc34)C2=O)C12C(=O)c1ccccc1C2=O`, for which the zone of inhibition at 50 µg/mL came to 14 mm in assay [1], 9 mm in [5], 11 mm in assay [9] and 13 mm in assay [13]. Besides, the zone of inhibition at 75 µg/mL came out at 18 mm in [2], 14 mm in assay [6], 16 mm in assay [10] and 16 mm in assay [14]. Besides, the zone of inhibition at 100 µg/mL in assay [3] turned out to be 24 mm; in [7], 23 mm; in assay [11], 19 mm; in assay [15] it was 19 mm. In addition, the zone of inhibition at 25 µg/mL in assay [8] and in assay [12] was 9 mm each time.

The values above are taken from ChEMBL document CHEMBL1138567, “Regioselective synthesis and antimicrobial screening of novel ketocarbazolodispiropyrrolidine derivatives” (2009).
